Measured values as given in ChEMBL document CHEMBL5058577, “EUbOPEN Chemogenomics Library 2 (Multiplex)” (2022).

Test system: U2OS
Test: Multiplex assay against U2OS
Format: toxicity, cell-based
Conditions: human
Summary of the method: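 Tubulin, mitochondrial-mass and membrane-permeability phenotypes are per cents of healthy-nucleus cells. Cells were gated by CellPathfinder machine learning into Hoechst high-intensity objects or normal cells, normal cells into healthy, pyknosed or fragmented nuclei, and pyknosed cells into mitotic or apoptotic. Before that, live cells stained at seeding with Hoechst33342, BioTracker Green Microtubule Cytoskeleton Dye, MitoTracker Red and Annexin V Alexa Fluor 680 were imaged on a CQ1 microscope at 37°C and 5% CO2 after compound addition.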

[1] = 12 h, 1 µM, compound concentration 1 uM, replicate 1
[2] = 12 h, 1 µM, compound concentration 1 uM, replicate 2
[3] = 12 h, 10 µM, compound concentration 10 uM, replicate 1
[4] = 12 h, 10 µM, compound concentration 10 uM, replicate 2
[5] = 24 h, 1 µM, compound concentration 1 uM, replicate 1
[6] = 24 h, 1 µM, compound concentration 1 uM, replicate 2
[7] = 24 h, 10 µM, compound concentration 10 uM, replicate 1
[8] = 24 h, 10 µM, compound concentration 10 uM, replicate 2
[9] = 48 h, 1 µM, compound concentration 1 uM, replicate 1
[10] = 48 h, 1 µM, compound concentration 1 uM, replicate 2
[11] = 48 h, 10 µM, compound concentration 10 uM, replicate 1
[12] = 48 h, 10 µM, compound concentration 10 uM, replicate 2

COc1cc(C(=O)N2CC[C@@H](O)[C@@H](N)C2)cc2nc(-c3cc4ccccc4n3CC3CC3)n(C)c12.Cl
Population Apoptotic (%) [1]: 50% | Population Fragmented Nuclei (%) [1]: 32% | Population Healthy Nuclei (%) [1]: 53% | Population Hoechst High Intensity Objects (%) [1]: 4% | Population Membrane Permeable-Phenotype (%) [1]: 38% | Population Mitochondria Different-Phenotype (%) [1]: 16% | Population Mitotic Cells (%) [1]: 50% | Population Normal (%) [1]: 95% | Population Pyknosed Nuclei (%) [1]: 14% | Population Tubulin-Different-Phenotype (%) [1]: 29% | Total Cell Count [1]: 223 | Population Apoptotic (%) [2]: 75% | Population Fragmented Nuclei (%) [2]: 15% | Population Healthy Nuclei (%) [2]: 75% | Population Hoechst High Intensity Objects (%) [2]: 1% | Population Membrane Permeable-Phenotype (%) [2]: 20% | Population Mitochondria Different-Phenotype (%) [2]: 18% | Population Mitotic Cells (%) [2]: 25% | Population Normal (%) [2]: 98% | Population Pyknosed Nuclei (%) [2]: 8% | Population Tubulin-Different-Phenotype (%) [2]: 15% | Total Cell Count [2]: 92 | Population Apoptotic (%) [3]: 68% | Population Fragmented Nuclei (%) [3]: 23% | Population Healthy Nuclei (%) [3]: 38% | Population Hoechst High Intensity Objects (%) [3]: 6% | Population Membrane Permeable-Phenotype (%) [3]: 75% | Population Mitochondria Different-Phenotype (%) [3]: 88% | Population Mitotic Cells (%) [3]: 31% | Population Normal (%) [3]: 93% | Population Pyknosed Nuclei (%) [3]: 37% | Population Tubulin-Different-Phenotype (%) [3]: 96% | Total Cell Count [3]: 208 | Population Apoptotic (%) [4]: 56% | Population Fragmented Nuclei (%) [4]: 16% | Population Healthy Nuclei (%) [4]: 61% | Population Hoechst High Intensity Objects (%) [4]: 5% | Population Membrane Permeable-Phenotype (%) [4]: 79% | Population Mitochondria Different-Phenotype (%) [4]: 91% | Population Mitotic Cells (%) [4]: 44% | Population Normal (%) [4]: 94% | Population Pyknosed Nuclei (%) [4]: 22% | Population Tubulin-Different-Phenotype (%) [4]: 94% | Total Cell Count [4]: 120 | Population Apoptotic (%) [5]: 78% | Population Fragmented Nuclei (%) [5]: 28% | Population Healthy Nuclei (%) [5]: 54% | Population Hoechst High Intensity Objects (%) [5]: 3% | Population Membrane Permeable-Phenotype (%) [5]: 19% | Population Mitochondria Different-Phenotype (%) [5]: 14% | Population Mitotic Cells (%) [5]: 21% | Population Normal (%) [5]: 96% | Population Pyknosed Nuclei (%) [5]: 17% | Population Tubulin-Different-Phenotype (%) [5]: 12% | Total Cell Count [5]: 243 | Population Apoptotic (%) [6]: 75% | Population Fragmented Nuclei (%) [6]: 18% | Population Healthy Nuclei (%) [6]: 69% | Population Hoechst High Intensity Objects (%) [6]: 2% | Population Membrane Permeable-Phenotype (%) [6]: 17% | Population Mitochondria Different-Phenotype (%) [6]: 18% | Population Mitotic Cells (%) [6]: 25% | Population Normal (%) [6]: 97% | Population Pyknosed Nuclei (%) [6]: 11% | Population Tubulin-Different-Phenotype (%) [6]: 17% | Total Cell Count [6]: 109 | Population Apoptotic (%) [7]: 84% | Population Fragmented Nuclei (%) [7]: 25% | Population Healthy Nuclei (%) [7]: 35% | Population Hoechst High Intensity Objects (%) [7]: 4% | Population Membrane Permeable-Phenotype (%) [7]: 57% | Population Mitochondria Different-Phenotype (%) [7]: 88% | Population Mitotic Cells (%) [7]: 15% | Population Normal (%) [7]: 95% | Population Pyknosed Nuclei (%) [7]: 38% | Population Tubulin-Different-Phenotype (%) [7]: 78% | Total Cell Count [7]: 222 | Population Apoptotic (%) [8]: 71% | Population Fragmented Nuclei (%) [8]: 26% | Population Healthy Nuclei (%) [8]: 48% | Population Membrane Permeable-Phenotype (%) [8]: 50% | Population Mitochondria Different-Phenotype (%) [8]: 85% | Population Mitotic Cells (%) [8]: 28% | Population Pyknosed Nuclei (%) [8]: 25% | Population Tubulin-Different-Phenotype (%) [8]: 90% | Total Cell Count [8]: 133 | Population Apoptotic (%) [9]: 82% | Population Fragmented Nuclei (%) [9]: 23% | Population Healthy Nuclei (%) [9]: 61% | Population Hoechst High Intensity Objects (%) [9]: 2% | Population Membrane Permeable-Phenotype (%) [9]: 9% | Population Mitochondria Different-Phenotype (%) [9]: 5% | Population Mitotic Cells (%) [9]: 17% | Population Normal (%) [9]: 97% | Population Pyknosed Nuclei (%) [9]: 15% | Population Tubulin-Different-Phenotype (%) [9]: 5% | Total Cell Count [9]: 304 | Population Apoptotic (%) [10]: 76% | Population Membrane Permeable-Phenotype (%) [10]: 17% | Population Mitochondria Different-Phenotype (%) [10]: 11% | Population Mitotic Cells (%) [10]: 23% | Population Pyknosed Nuclei (%) [10]: 14% | Population Tubulin-Different-Phenotype (%) [10]: 12% | Total Cell Count [10]: 149 | Population Apoptotic (%) [11]: 88% | Population Fragmented Nuclei (%) [11]: 29% | Population Healthy Nuclei (%) [11]: 35% | Population Hoechst High Intensity Objects (%) [11]: 12% | Population Membrane Permeable-Phenotype (%) [11]: 47% | Population Mitochondria Different-Phenotype (%) [11]: 65% | Population Mitotic Cells (%) [11]: 11% | Population Normal (%) [11]: 87% | Population Pyknosed Nuclei (%) [11]: 35% | Population Tubulin-Different-Phenotype (%) [11]: 62% | Total Cell Count [11]: 232 | Population Apoptotic (%) [12]: 92% | Population Fragmented Nuclei (%) [12]: 30% | Population Hoechst High Intensity Objects (%) [12]: 6% | Population Mitochondria Different-Phenotype (%) [12]: 84% | Population Mitotic Cells (%) [12]: 7% | Population Normal (%) [12]: 93% | Population Pyknosed Nuclei (%) [12]: 34% | Population Tubulin-Different-Phenotype (%) [12]: 75% | Total Cell Count [12]: 131
